Results: ChEMBL document CHEMBL1287707, “Virtual screening against nuclear factor κB (NF-κB) of a focus library: Identification of bioactive furocoumarin derivatives inhibiting NF-κB dependent biological functions involved in cystic fibrosis” (Bioorg Med Chem, 2010)
pIC50: −log10 of the molar value. The source made the active and inactive calls. The rule behind the calls is not given here.

target: T1, Nuclear factor NF-kappa-B p105 subunit (Homo sapiens, UniProt P19838); assay: Inhibition of NF-KB p50 subunit/DNA interaction after 20 mins by EMSA
T1 sequence (P19838 whole entry): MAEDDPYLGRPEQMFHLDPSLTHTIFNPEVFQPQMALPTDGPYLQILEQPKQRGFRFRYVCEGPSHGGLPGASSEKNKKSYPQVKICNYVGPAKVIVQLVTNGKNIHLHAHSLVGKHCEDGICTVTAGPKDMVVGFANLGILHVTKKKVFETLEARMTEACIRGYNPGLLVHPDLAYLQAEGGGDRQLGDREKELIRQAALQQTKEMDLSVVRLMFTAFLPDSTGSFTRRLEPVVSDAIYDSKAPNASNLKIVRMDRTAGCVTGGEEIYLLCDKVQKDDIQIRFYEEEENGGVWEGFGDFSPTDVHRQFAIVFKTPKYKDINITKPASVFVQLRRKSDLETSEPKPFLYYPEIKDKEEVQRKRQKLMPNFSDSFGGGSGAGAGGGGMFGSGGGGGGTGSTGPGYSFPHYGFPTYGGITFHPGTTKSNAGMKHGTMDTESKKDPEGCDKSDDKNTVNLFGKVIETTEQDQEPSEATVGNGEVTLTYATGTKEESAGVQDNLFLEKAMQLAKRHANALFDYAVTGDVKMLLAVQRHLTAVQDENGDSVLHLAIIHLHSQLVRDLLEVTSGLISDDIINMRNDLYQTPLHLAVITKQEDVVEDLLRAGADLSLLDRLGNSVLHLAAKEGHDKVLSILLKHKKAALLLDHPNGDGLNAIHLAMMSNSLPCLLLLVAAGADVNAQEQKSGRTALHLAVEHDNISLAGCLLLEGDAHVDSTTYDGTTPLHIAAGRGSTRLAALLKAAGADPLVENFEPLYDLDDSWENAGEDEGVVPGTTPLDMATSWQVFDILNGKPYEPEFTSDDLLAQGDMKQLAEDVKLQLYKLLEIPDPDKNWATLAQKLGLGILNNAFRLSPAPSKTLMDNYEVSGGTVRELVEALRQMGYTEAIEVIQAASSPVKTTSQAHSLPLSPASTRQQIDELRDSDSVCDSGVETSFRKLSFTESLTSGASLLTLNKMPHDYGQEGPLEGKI
Method in brief: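 Recombinant human NF-κB p50 (10 ng) was preincubated 20 min at room temperature with varied compound concentrations in buffer TF with 5% glycerol and 1 mM DTT. 0.25 ng 32P-labelled double-stranded NF-κB site oligo was added for a further 20 min. Complexes were resolved on 6% PAGE in 0.25X TBE and detected by autoradiography. IC50 is the concentration giving 50% inhibition of binding.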

How did the pIC50 turn out when O=c1cc(-c2ccccc2)c2cc3c(-c4ccc5c(c4)OCO5)coc3cc2o1 was run?
The pIC50 was 4.70.

How did the pIC50 turn out when COCCNc1oc2c(c1-c1cc(OC)c(OC)c(OC)c1)c(=O)oc1c(C)cccc12 was run?
Its pIC50 is 4.40.

How did the pIC50 turn out when O=C(O)c1ccc(COc2cc(O)cc3oc(=O)c4c(c23)CCC4)cc1 was run?
Its pIC50 is 2.30.

COc1ccc(C(=O)c2oc3ccc4c(C)cc(=O)oc4c3c2-c2ccccc2)cc1 was tested. Which pIC50 did it give?
Its pIC50 is 4.22.

How did the pIC50 turn out when O=c1ccc2ccc3occc3c2o1 [ANGELICIN] was run?
The pIC50 was 2.60.

How did the pIC50 turn out when O=c1c(Br)cc2c(-c3ccccc3S(=O)(=O)O)c3cc(Br)c(O)c(O)c3oc-2c1O [BROMOPYROGALLOL RED] was run?
Its pIC50 is 4.52.

Cc1cc(=O)oc2cc(O)ccc12 [HYMECROMONE] was tested. Which pIC50 did it give?
Its pIC50 is 3.70.

O=C(O)/C=C/c1ccccc1O [O-COUMARIC ACID] was tested. Which pIC50 did it give?
The pIC50 was 4.30.

How did the pIC50 turn out when O=c1ccc2cc3ccoc3cc2o1 [PSORALEN] was run?
The pIC50 was 2.52.

How did the pIC50 turn out when O=c1ccc2c(-c3ccccc3S(=O)(=O)O)c3ccc(O)c(O)c3oc-2c1O [PYROGALLOL RED] was run?
The pIC50 was 5.00.

test system: IB3-1; assay: Antiinflammatory activity in Pseudomonas aeruginosa PAO1 infected human IB3-1 cells assessed as inhibition of IL8 gene expression at 10 uM after 4 hrs by RT-PCR analysis; type: functional, cell-based
Method in brief: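 IB3-1 CF bronchial cells (ΔF508/W1282X) were grown in LHC-8 with 5% FBS, seeded at 200,000 cells/cm2, and serum-starved 18 h. Cells were then preincubated overnight with compound at 10 µM and infected with PAO1 at 30–100 CFU/cell for 4 h at 37 °C. Total RNA was reverse-transcribed and IL-8 mRNA quantified by RT-qPCR.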

With COCCNc1oc2c(c1-c1cc(OC)c(OC)c(OC)c1)c(=O)oc1c(C)cccc12 as the compound, how does the Activity read?
The Activity was “Active”.

COc1ccc(C(=O)c2oc3ccc4c(C)cc(=O)oc4c3c2-c2ccccc2)cc1 was tested. Which Activity did it give?
Its Activity is “Active”.
